Most compounds without a hit are left out; they make up all but 1.5% or so of the library.
Cneo AK release – Cryptococcus neoformans lysis via adenylate kinase release; C. neoformans lysis, adenylate kinase release luminescence, 4 h; normalised: neutral wells 0, clomiphene wells 100; lysis activity, % at 15 µM; actives 0.2% (n = 360,000); AID 651654;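 active means mean lysis activity across replicates of at least 80%, whatever share of replicates individually reach that level; inactive means mean lysis activity below 80%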
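Assay system: log-phase C. neoformans yeast / Quantity: yeast cell density of 5 × 10^6 cells/mL / Medium: fresh YPD growth medium / Compound: single dose / Timing: static 4 h at 37 °C with compound, 1 h detection / Measured by: adenylate kinase release luminescence / Read-out: lysis from increased AK signal / Benchmarks: Clomiphene as positive lysis control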
SUMO Mot1 rescue – SUMOylation pathway inhibition by Mot1-301 growth rescue. S. cerevisiae Mot1-301 growth rescue, ATP luminescence, 38.5C; percent above DMSO median, 100 means doubled. growth rescue, % at 18.8 µM. actives 1% (n = 320,000). AID 2716;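 active means every valid replicate shows activation above 250% relative to neutral control wells; inactive means the rest, any valid replicate at or below 250%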;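 further: OY570 slx delta 5 strain wells were the positive control but not used for scaling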
Statin myotox sup – suppression of simvastatin myotoxicity. C2C12 myotubes + simvastatin, ATP luminescence, 48 h; scaled: DMSO 0, geranylgeraniol control 100. rescue of ATP level, % at 7.49 µM. actives 0.78% (n = 330,000);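 active means mean ATP rescue above about 67%, or every replicate alone reaching that limit, limit read from the data, passing the limit was not always enough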;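 further: myotubes were challenged with 10 µM simvastatin during compound exposure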
Active calls of the source: *; nt = not tested or not shown; ! = not confirmed by another sample.

SMILES	Cneo AK release	SUMO Mot1 rescue	Statin myotox sup
CC(C)CC#Cc1ccc2c(c1)O[C@H](CN(C)Cc1cccc(F)c1)[C@H](C)CN([C@@H](C)CO)S2(=O)=O	11	nt	nt
CC(N)C12CC3CC(CC(C3)C1)C2 (configuration not stated)	-1	329*!	9
CN1C(=O)c2cc(NC(=O)c3ccc(F)c(F)c3)ccc2OC[C@H]2O[C@@H](CC(=O)Nc3ccc4c(c3)COC4)CC[C@@H]21	0	nt	102*
CCC(C)NC(=O)Cn1c(=O)n(CCCC(=O)NCc2ccccc2Cl)c(=O)c2ccccc21 (configuration not stated)	-1	-3	134*
C[C@H](CO)N1C[C@H](C)[C@H](CN(C)S(=O)(=O)c2cccs2)Oc2ccc(NS(=O)(=O)c3ccc(F)cc3)cc2C1=O	-1	nt	29
Cc1ccc(S(=O)(=O)N2CCCOC2CNC(=O)C(=O)NCCN2CCOCC2)cc1 (configuration not stated)	2	1	8
COc1cccc(CNC(=O)C[C@@H]2CC[C@@H]3[C@@H](COc4ccc(NC(C)=O)cc4C(=O)N3C)O2)c1	-1	nt	-5
CC(C)OC(=O)C(=O)NNc1ccccc1	5	259	11
CC(CNC(=O)CCc1ccccc1)NC(=O)CCc1ccccc1 (configuration not stated)	-1	-20	nt
CCC(C)Sc1ccc([C@@H]2[C@@H]3C(=O)N(CC)C(=O)[C@@H]3[C@]3(C(=O)OC)CCCCN23)cc1OC (some centres not stated)	-1	7	138*
Cc1ccc(S(=O)(=O)N2CC[C@@H]3[C@@H](CO)Nc4ccc(Br)cc4[C@@H]32)cc1	65	nt	28
O=C(C1COc2ccccc2O1)N1CCN(c2nc3ccc([N+](=O)[O-])cc3s2)CC1 (configuration not stated)	0	535*	nt
O=C(Cn1cncn1)NCc1ccccc1Br	0	-6	-6
C[C@@H]1CN([C@@H](C)CO)C(=O)c2cccc(NC(=O)c3ccncc3)c2O[C@H]1CN(C)C(=O)Nc1ccccc1	109*	nt	3
COc1cc(N=c2c([N+](=O)[O-])nn(-c3ccc4c(c3)OCCO4)n2O)cc(OC)c1	nt	274*	nt
CNC(=O)C[C@@H]1CC[C@@H]2[C@H](COc3ccc(NC(=O)c4ccc(F)c(F)c4)cc3C(=O)N2C)O1	17	nt	2
CN1C(=O)N[C@@H]2c3ccccc3O[C@@]1(C)[C@@H]2COC(=O)c1ccccc1	96*	nt	nt
C[C@H](CO)N1C[C@H](C)[C@H](CN(C)S(=O)(=O)c2ccc(F)cc2)Oc2ccc(NS(=O)(=O)c3ccc(Cl)cc3)cc2C1=O	102*	nt	41
C[C@@H]1CN([C@@H](C)CO)S(=O)(=O)c2ccc(C#C[C@@H](C)O)cc2O[C@@H]1CN(C)Cc1ccc(-c2ccccc2)cc1	16	nt	3
C[C@H]1CN([C@@H](C)CO)C(=O)c2cc(C#CC3(O)CCCC3)cnc2O[C@H]1CN(C)Cc1cccnc1	nt	nt	11
CCCC(=O)Nc1ccc2c(c1)C(=O)N(C)C[C@@H](OC)[C@H](C)CN(C(=O)CN(C)C)[C@H](C)CO2	-3	nt	0
Cc1ccc2c(c1)NC(C(C)(C)C)CO2 (configuration not stated)	-3	6	115*
O=C(NC1CCCC1)N1CCCCN2[C@H](CO)[C@@H](c3ccc(-c4cncnc4)cc3)[C@H]2C1	106*	nt	nt
CO[C@H]1CN(C)C(=O)c2ccc(NC(C)=O)cc2OC[C@H](C)N(C(=O)C2CCOCC2)C[C@H]1C	-1	nt	5
CCCCN(CCCC)C(=O)C1CC=CCC1C(=O)O (configuration not stated)	nt	2	-1
SMILES	Cneo AK release	SUMO Mot1 rescue	Statin myotox sup
N#Cc1c2n(c3c(=O)n(Cc4ccccc4)cnc13)CCCC2	-1	-3	-3
CC(C)C(OC(=O)CN1C(=O)COc2ccccc21)C(=O)NC1CCCCC1 (configuration not stated)	2	13	-8
CCCN(C)C[C@H]1OCCCC[C@H](C)Oc2ccc(NS(=O)(=O)c3ccc(F)cc3)cc2C(=O)N([C@H](C)CO)C[C@H]1C	2	nt	35
C[C@@H]1CN([C@H](C)CO)C(=O)c2cc(NS(=O)(=O)c3cccs3)ccc2O[C@H]1CN(C)C(=O)Nc1ccc2c(c1)OCO2	-3	nt	-33
Cc1ccc(-c2cc(C(F)F)n3ncc(C(=O)Nc4c(C)nn(Cc5c(Cl)cccc5Cl)c4C)c3n2)cc1	-1	-8	-36
O=C(Nc1ccc(F)cc1F)C1CC(=O)N(Cc2ccccc2)C1 (configuration not stated)	-1	-3	-1
Cc1ccc(C)c(OCCCN2CCc3ccccc3C2)c1	1	320*	8
O=C(Nc1ccc(S(=O)(=O)NC2=NCCCCC2)cc1)c1cccs1	1	-1	33
O=C(CNC(=O)c1cc2c(n(-c3ccccc3)c1=O)CCCC2=O)c1ccccc1	2	-10	-1
COC(=O)c1cccc(N(C(=O)c2cnccn2)C(C(=O)NCc2ccccc2)c2ccco2)c1 (configuration not stated)	nt	322*	nt
O=C(N/N=C/c1ccc(Cl)cc1Cl)c1cccc(F)c1	13	12	-23
O=C(N/N=C/C(Br)=C\c1ccccc1)c1cccs1	-2	299*	nt
C/C=C/c1ccc([C@H]2[C@@H](CO)N(S(=O)(=O)c3cccc(F)c3)[C@H]2C#N)cc1	1	nt	-31
CC(Oc1ccc(Cl)cc1)C(=O)Nc1ccccc1N1CCOCC1 (configuration not stated)	-2	-3	-6
C[C@@H]1CN([C@H](C)CO)C(=O)c2cc(C#Cc3ccccc3F)cnc2O[C@H]1CN(C)C(=O)C1CCC1	-3	nt	4
CN(C)C(=O)c1cccc(-c2ccc3c(c2)[C@@H]2[C@@H](CCN2C(=O)c2ccccc2F)[C@@H](CO)N3)c1	11	nt	-13
Cc1noc(C)c1S(=O)(=O)Nc1ccc2c(c1)C(=O)N([C@@H](C)CO)C[C@@H](C)[C@H](CN(C)Cc1ccc3c(c1)OCO3)OCCCC[C@H](C)O2	101*	nt	nt
CCCC(=O)Nc1ccc2c(c1)C(=O)N(C)C[C@@H](OC)[C@H](C)CN(C(=O)Cc1ccccn1)[C@H](C)CO2	0	nt	0
COc1ccc(Oc2c(C)oc3c(CN4CCOCC4)c(O)ccc3c2=O)cc1	nt	-5	nt
Cc1cc(NCCCN2CCOCC2)n2ncc(-c3ccccc3)c2n1	-7	159	-16
COc1ccccc1-c1cnc2c(c1)C(=O)N([C@H](C)CO)C[C@@H](C)[C@H](CN(C)Cc1cncnc1)O2	82*	nt	-23
CO[C@@H]1CN(C)C(=O)c2cc(NS(C)(=O)=O)ccc2OC[C@@H](C)N(C(=O)C2CCC2)C[C@H]1C	0	nt	-5
CC(=O)N1[C@H](CNC(=O)C2CC2)[C@@H](c2ccc(-c3ccccc3)cc2)[C@@H]1CO	15	nt	-5
Cc1ccccc1C(=O)N1CCN(c2ccc([N+](=O)[O-])c(NCc3ccco3)c2)CC1	-2	209	130*
Cc1cc(-c2nc3ncccc3o2)ccc1NC(=O)c1ccc([N+](=O)[O-])o1	1	nt	-16
O=C(C[C@H]1CC[C@H]2[C@@H](COC[C@H](O)CN2S(=O)(=O)c2ccccc2)O1)NCc1ccc2c(c1)OCO2	-5	nt	-3
C/C=C/c1ccc2c(c1)O[C@@H](CN(C)C(=O)c1ccc(F)cc1)[C@H](C)CN([C@@H](C)CO)S2(=O)=O	-15	nt	-6

Assay outcomes deposited in PubChem BioAssay by Broad Institute.
